The source made the active and inactive calls. No cut-off for these calls is given here.
Experiments:
[1] = biological target: Adenosine receptor A2a (Rattus norvegicus) (UniProt P30543); experiment: Displacement of [3H]-CGS- 21680 from A2A receptors in rat striatal membranes at 100 uM; format: cell membranes; settings: Membrane
Outline: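 Rat striatal membranes as A2A receptor source; displacement of specific [3H]CGS 21680 binding. Reported as Ki ± SEM or as % displacement, n = 3-6.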

[2] = biological target: T1, Adenosine receptor A1 (Rattus norvegicus) (UniProt P25099); experiment: Displacement of [3H]R-PIA from Adenosine A1 receptor in rat brain membrane at 100 uM; format: cell membranes
T1 sequence (whole entry): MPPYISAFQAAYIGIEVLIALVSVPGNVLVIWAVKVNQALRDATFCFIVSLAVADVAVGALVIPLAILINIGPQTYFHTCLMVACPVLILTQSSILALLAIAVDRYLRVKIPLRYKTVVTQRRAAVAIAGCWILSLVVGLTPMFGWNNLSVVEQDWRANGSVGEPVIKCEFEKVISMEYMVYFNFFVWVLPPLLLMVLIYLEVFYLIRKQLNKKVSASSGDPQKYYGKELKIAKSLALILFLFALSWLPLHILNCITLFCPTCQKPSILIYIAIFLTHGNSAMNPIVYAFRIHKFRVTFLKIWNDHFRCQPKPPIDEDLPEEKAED

Adenosine receptor A1 = biological target: T2, Adenosine receptor A1 (Rattus norvegicus, UniProt P25099); experiment: Displacement of [3H]R-PIA binding to Adenosine A1 receptor in rat brain membrane; format: cell membranes
T2 sequence (P25099 whole entry): T1 sequence (whole entry)

Adenosine receptor A3 = biological target: T3, Adenosine receptor A3 (Homo sapiens, UniProt P0DMS8); experiment: Displacement of [125I]AB-MECA from human Adenosine A3 receptor expressed in HEK293 cell membranes
T3 sequence (P0DMS8 whole entry): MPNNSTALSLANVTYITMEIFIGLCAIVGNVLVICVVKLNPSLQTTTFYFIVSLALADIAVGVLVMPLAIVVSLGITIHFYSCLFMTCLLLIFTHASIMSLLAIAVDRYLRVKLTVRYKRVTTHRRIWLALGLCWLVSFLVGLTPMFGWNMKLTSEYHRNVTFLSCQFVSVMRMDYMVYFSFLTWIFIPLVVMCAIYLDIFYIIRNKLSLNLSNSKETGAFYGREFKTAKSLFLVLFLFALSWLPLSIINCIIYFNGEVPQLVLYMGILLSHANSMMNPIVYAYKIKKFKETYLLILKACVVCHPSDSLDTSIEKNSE
Outline: (§1)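 Membranes from HEK-293 cells expressing human A3 receptor; specific [125I]AB-MECA binding displaced by test ligands. Reported as Ki ± SEM or as % displacement, n = 3-5.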

HL-60 [3] = experiment: Effect on calcium mobilization in HL-60 cells at the dose of 100 uM concentration (1 uM UTP); format: functional, Homo sapiens
[4] = biological target: T4, Adenosine receptor A3 (Homo sapiens) (UniProt P0DMS8); experiment: Displacement of [125I]AB-MECA from human Adenosine A3 receptor expressed in HEK293 cell membranes at 100 uM; outline: as §1
T4 sequence (whole entry): T3 sequence (P0DMS8 whole entry)

HL-60 [5] = experiment: Effect on calcium mobilization in HL-60 cells at the dose of 100 uM concentration; Inactive; format: functional, cell-based; settings: Homo sapiens

Adenosine receptor A2a (Rattus norvegicus), sequence (P30543 whole entry): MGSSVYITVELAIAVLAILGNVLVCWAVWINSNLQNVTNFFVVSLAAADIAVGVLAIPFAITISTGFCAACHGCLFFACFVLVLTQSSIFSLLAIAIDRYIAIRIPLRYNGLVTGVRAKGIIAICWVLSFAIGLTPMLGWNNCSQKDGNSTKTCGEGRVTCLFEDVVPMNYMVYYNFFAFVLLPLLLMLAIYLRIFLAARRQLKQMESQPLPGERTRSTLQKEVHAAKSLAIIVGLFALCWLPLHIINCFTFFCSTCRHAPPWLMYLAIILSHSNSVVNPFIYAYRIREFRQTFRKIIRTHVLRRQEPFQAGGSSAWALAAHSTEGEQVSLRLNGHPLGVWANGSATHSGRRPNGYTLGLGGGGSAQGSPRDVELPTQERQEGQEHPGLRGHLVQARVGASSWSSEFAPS

Row | Displacement [1] [%] | Displacement [2] [%] | Ki (Adenosine receptor A3) [µM] | SMILES | other results
1 | < 10 | < 10 |  | OC[C@@]12C[C@@H]1[C@@H](n1cnc3c(O)ncnc31)[C@H](O)[C@@H]2O | 
2 | < 10 |  | 1.86 | CCCCn1c(=O)c2c(ncn2[C@H]2[C@H](O)[C@H](O)[C@]3(C(=O)NC)C[C@H]23)n(CCCC)c1=O | Ki (Adenosine receptor A1): 24.4 µM
3 | < 10 | < 10 | 20.5 | Nc1nc(O)c2ncn([C@H]3[C@H](O)[C@H](O)[C@]4(CO)C[C@H]34)c2n1 | 
4 | < 10 |  | 4.35 | CCCCn1c(=O)c2c(ncn2[C@H]2[C@H](O)[C@H](O)[C@]3(CO)C[C@H]23)n(CCCC)c1=O | Ki (Adenosine receptor A1): 2.97 µM
5 |  |  |  | Nc1nc(O)c2ncn([C@H]3[C@H](O)[C@H](O)[C@]4(COP(=O)(O)OP(=O)(O)OP(=O)(O)O)C[C@H]34)c2n1 | Activity (HL-60 [3]): 53%; Displacement [4]: < 10%
6 |  |  |  | CCCCn1c(=O)c2c(ncn2[C@H]2[C@H](O)[C@H](O)[C@]3(OP(=O)(O)OP(=O)(O)OP(=O)(O)O)C[C@H]23)n(CCCC)c1=O | Displacement [4]: < 10%
7 | < 10 | < 10 |  | CNC(=O)[C@@]12C[C@@H]1[C@@H](n1cnc3c(O)ncnc31)[C@H](O)[C@@H]2O | 
8 |  |  | 21.6 | O=P(O)(OC[C@@]12C[C@@H]1[C@@H](n1cnc3c(O)ncnc31)[C@H](O)[C@@H]2O)OP(=O)(O)OC[C@@]12C[C@@H]1[C@@H](n1cnc3c(O)ncnc31)[C@H](O)[C@@H]2O | Activity (HL-60 [5]): inactive
9 |  |  |  | O=P(O)(O)OC[C@@]12C[C@@H]1[C@@H](n1cnc3c(O)ncnc31)[C@H](O)[C@@H]2O | Activity (HL-60 [5]): inactive
10 |  |  | 28.8 | CNC(=O)[C@@]12C[C@@H]1[C@@H](n1cnc3c(=O)[nH]cnc31)[C@H](O)[C@@H]2O | 

From ChEMBL document CHEMBL1134737, “Synthesis and purine receptor affinity of 6-oxopurine nucleosides and nucleotides containing (N)-methanocarba-pseudoribose rings” (Bioorg Med Chem Lett, 2001)
